{"source": "ChEMBL document CHEMBL3792331", "about": "“Identification and synthesis of potent and selective pyridyl-isoxazole based agonists of sphingosine-1-phosphate 1 (S1P1)” (Bioorg Med Chem Lett, 2016)", "key": {"Rattus norvegicus [1]": {"system": "Rattus norvegicus", "test": "Clearance in rat at 2 mg/kg, iv relative to hepatic blood flow", "assay_type": "ADME, organism-based, Liver", "conditions": "in vivo"}, "[2]": {"test": "Oral bioavailability in rat at 5 mg/kg", "assay_type": "ADME, organism-based", "conditions": "in vivo"}, "[3]": {"test": "Protein binding in mouse plasma", "assay_type": "ADME, cell-free", "conditions": "read-out: PPB (converted)"}, "[4]": {"test": "Clearance in mouse at 2 mg/kg, iv", "assay_type": "ADME, organism-based", "conditions": "in vivo"}, "Rattus norvegicus [5]": {"system": "Rattus norvegicus", "test": "Reduction in circulating lymphocytes in Lewis rat at 1 mg/kg, po after 4 hrs", "assay_type": "functional", "how_it_was_run": "(§1)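 Healthy Lewis rats dosed orally with test article as solution or suspension in vehicle, or vehicle alone. Blood drawn at 4 h and 24 h. Circulating lymphocyte percentage measured by hematology analyzer, expressed as reduction versus the vehicle group. Group average, n = 3–4.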"}, "Salmonella typhimurium": {"system": "Salmonella typhimurium", "test": "Mutagenicity in Salmonella typhimurium", "assay_type": "toxicity, organism-based", "conditions": "salmonella enterica subsp. enterica serovar typhimurium"}, "Canis familiaris": {"system": "Canis familiaris", "test": "Ratio of Cmax to Cmin in dog at 1 mg/kg, po", "assay_type": "ADME, organism-based, Canis lupus familiaris", "conditions": "in vivo"}, "[6]": {"test": "Protein binding in human plasma", "assay_type": "ADME, cell-free", "conditions": "read-out: PPB (converted)"}, "[7]": {"test": "Protein binding in rat plasma", "assay_type": "ADME, cell-free", "conditions": "read-out: PPB (converted)"}, "Rattus norvegicus [8]": {"system": "Rattus norvegicus", "test": "Reduction in circulating lymphocytes in Lewis rat at 0.3 mg/kg, po after 24 hrs", "assay_type": "functional", "how_it_was_run": "as §1"}, "Cytochrome P450 3A4": {"target": "Cytochrome P450 3A4 (Homo sapiens, UniProt P08684)", "sequence (P08684 whole entry)": "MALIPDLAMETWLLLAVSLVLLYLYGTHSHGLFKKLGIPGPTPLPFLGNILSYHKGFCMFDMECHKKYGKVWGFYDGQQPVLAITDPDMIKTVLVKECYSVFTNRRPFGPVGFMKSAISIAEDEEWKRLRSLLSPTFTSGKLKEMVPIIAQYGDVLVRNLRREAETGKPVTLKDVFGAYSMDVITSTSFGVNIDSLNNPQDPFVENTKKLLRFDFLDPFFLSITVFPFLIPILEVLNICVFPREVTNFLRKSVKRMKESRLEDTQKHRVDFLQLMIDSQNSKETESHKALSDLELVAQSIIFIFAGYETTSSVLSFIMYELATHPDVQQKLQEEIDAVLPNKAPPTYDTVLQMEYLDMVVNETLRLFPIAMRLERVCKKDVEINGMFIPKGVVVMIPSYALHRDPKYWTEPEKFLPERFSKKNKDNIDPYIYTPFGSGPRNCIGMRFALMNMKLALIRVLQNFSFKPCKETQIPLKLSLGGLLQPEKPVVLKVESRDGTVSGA", "test": "Inhibition of CYP3A4 (unknown origin)", "assay_type": "ADME"}, "Mus musculus": {"system": "Mus musculus", "test": "Clearance in mouse at 2 mg/kg, iv relative to hepatic blood flow", "assay_type": "ADME, organism-based, Liver", "conditions": "in vivo"}, "Cytochrome P450 1A2": {"target": "T1, Cytochrome P450 1A2 (Homo sapiens, UniProt P05177)", "T1 sequence (P05177 whole entry)": "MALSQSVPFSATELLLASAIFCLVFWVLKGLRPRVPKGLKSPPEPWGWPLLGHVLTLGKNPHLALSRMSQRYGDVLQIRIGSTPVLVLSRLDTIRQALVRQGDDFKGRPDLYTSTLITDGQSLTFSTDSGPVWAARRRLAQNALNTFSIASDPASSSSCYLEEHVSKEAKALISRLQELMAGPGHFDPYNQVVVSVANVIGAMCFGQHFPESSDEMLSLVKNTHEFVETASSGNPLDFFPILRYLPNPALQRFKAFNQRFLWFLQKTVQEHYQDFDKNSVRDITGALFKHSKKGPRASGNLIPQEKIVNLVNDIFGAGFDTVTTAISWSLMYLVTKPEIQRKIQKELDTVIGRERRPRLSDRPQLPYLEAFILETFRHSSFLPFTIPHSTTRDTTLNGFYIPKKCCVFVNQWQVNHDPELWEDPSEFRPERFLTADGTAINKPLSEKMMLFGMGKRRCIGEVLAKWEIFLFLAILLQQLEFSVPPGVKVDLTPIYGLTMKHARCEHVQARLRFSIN", "test": "Inhibition of CYP1A2 (unknown origin)", "assay_type": "ADME"}, "Liver microsome": {"system": "Liver microsome", "test": "Stability in human liver microsomes assessed as compound remaining", "assay_type": "ADME"}, "[9]": {"test": "Half life in cynomolgus monkey at 1 mg/kg, iv", "assay_type": "ADME, organism-based, Macaca fascicularis", "conditions": "in vivo"}, "[10]": {"target": "Sphingosine 1-phosphate receptor 3 (Homo sapiens, UniProt Q99500)", "sequence (Q99500 whole entry)": "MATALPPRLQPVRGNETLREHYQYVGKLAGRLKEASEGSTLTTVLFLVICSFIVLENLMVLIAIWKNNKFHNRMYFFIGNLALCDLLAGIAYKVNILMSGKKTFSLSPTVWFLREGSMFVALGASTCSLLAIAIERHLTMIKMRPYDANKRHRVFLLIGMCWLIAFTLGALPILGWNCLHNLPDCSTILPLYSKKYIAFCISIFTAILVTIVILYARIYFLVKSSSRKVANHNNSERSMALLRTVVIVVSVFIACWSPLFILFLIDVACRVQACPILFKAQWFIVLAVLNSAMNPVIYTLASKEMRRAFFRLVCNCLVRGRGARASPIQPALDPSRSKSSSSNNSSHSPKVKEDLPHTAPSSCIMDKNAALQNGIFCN", "test": "Agonist activity at human S1P3 receptor expressed in EDG3-Ga15-bla HEK293T cell membranes assessed as stimulation of [35S]GTPgamma binding incubated for 45 mins by liquid scintillation counting method", "set-up": "species or system HEK-293T", "how_it_was_run": "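Membranes from S1P1/CHO cells (S1P1) or EDG3-Ga15-bla HEK293T cells (S1P3), final protein […], with 3-fold compound dilutions. Buffer: 20 mM HEPES pH 7.5, 10 mM MgCl2, 150 mM NaCl, 1 mM EGTA, 1 mM DTT, GDP, 0.1% fatty acid free BSA, saponin. [35S]GTP 0.2 nM final. Room temperature, 45 min. Filtered, washed with water, dried 60 °C. EC50 taken at 50% of each compound's Ymax.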"}, "[11]": {"test": "Volume of distribution at steady state in dog at 1 mg/kg, iv", "assay_type": "ADME, organism-based, Canis lupus familiaris", "conditions": "in vivo, read-out: Vdss", "how_it_was_run": "(§2)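 Multi-species pharmacokinetic study with separate iv and oral dosing arms. Steady-state volume of distribution was taken from the iv arm: 2 mg/kg in mouse and rat, 1 mg/kg in cynomolgus monkey and dog. Oral doses in the same study were 5 mg/kg in mouse and rat and 1 mg/kg in monkey and dog.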"}, "hERG (KCNH2)": {"target": "hERG (KCNH2) (Homo sapiens, UniProt Q12809)", "sequence (Q12809 whole entry)": "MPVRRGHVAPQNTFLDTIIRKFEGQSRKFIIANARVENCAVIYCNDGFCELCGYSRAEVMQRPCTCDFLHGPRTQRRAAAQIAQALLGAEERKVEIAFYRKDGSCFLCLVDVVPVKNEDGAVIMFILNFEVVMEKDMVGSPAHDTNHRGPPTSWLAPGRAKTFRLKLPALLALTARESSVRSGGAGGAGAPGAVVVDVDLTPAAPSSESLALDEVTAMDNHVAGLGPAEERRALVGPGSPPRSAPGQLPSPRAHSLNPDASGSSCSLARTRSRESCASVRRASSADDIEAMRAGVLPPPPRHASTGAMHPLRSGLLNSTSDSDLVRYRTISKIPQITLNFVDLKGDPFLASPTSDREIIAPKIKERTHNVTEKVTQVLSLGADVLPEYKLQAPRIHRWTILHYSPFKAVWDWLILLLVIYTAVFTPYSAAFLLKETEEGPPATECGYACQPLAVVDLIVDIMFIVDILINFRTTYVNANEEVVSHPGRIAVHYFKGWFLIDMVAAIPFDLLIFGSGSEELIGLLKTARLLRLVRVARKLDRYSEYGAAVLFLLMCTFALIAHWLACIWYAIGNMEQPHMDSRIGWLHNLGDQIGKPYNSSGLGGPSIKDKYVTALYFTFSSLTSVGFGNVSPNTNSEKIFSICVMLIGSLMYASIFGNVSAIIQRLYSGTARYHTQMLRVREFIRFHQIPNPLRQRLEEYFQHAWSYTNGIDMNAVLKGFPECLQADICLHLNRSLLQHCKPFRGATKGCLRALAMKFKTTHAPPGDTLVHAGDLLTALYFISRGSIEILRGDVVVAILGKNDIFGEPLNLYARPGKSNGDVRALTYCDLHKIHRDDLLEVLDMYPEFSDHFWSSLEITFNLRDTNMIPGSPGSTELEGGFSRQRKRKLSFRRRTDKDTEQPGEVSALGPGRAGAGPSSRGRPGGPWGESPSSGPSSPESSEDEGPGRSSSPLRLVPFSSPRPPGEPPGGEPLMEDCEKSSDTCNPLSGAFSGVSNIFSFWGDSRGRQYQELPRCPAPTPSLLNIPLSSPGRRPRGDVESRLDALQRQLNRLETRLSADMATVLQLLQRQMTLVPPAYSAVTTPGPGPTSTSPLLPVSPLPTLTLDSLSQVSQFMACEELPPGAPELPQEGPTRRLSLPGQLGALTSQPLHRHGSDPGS", "test": "Inhibition of human ERG at 10 uM by patch clamp assay"}, "Rattus norvegicus [12]": {"system": "Rattus norvegicus", "test": "Reduction in circulating lymphocytes in Lewis rat at 1 mg/kg, po after 24 hrs", "assay_type": "functional", "how_it_was_run": "as §1"}, "Homo sapiens": {"species_on_record": "Homo sapiens", "test": "Inhibition of potassium channel (unknown origin) at 10 uM by patch clamp assay"}, "[13]": {"test": "Volume of distribution at steady state in rat at 2 mg/kg, iv", "assay_type": "ADME, organism-based", "conditions": "in vivo, read-out: Vdss", "how_it_was_run": "as §2"}, "[14]": {"test": "Plasma concentration Lewis rat at 1 mg/kg, po after 24 hrs", "assay_type": "ADME, organism-based", "how_it_was_run": "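Lewis rats given 1.0 mg/kg orally as solution or suspension in vehicle. Plasma drug concentration measured in blood drawn at 4 h and 24 h; 4 h/24 h ratio taken from these values.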"}, "Rattus norvegicus [15]": {"system": "Rattus norvegicus", "test": "Ratio of Cmax to Cmin in rat at 5 mg/kg, po", "assay_type": "ADME, organism-based", "conditions": "in vivo"}, "[16]": {"test": "Clearance in dog at 1 mg/kg, iv", "assay_type": "ADME, organism-based, Canis lupus familiaris", "conditions": "in vivo"}, "Cynomolgus monkey [17]": {"system": "Cynomolgus monkey", "test": "Clearance in cynomolgus monkey at 1 mg/kg, iv relative to hepatic blood flow", "assay_type": "ADME, organism-based, Macaca fascicularis, Liver", "conditions": "in vivo"}, "Cytochrome P450 2C9": {"target": "Cytochrome P450 2C9 (Homo sapiens, UniProt P11712)", "sequence (P11712 whole entry)": "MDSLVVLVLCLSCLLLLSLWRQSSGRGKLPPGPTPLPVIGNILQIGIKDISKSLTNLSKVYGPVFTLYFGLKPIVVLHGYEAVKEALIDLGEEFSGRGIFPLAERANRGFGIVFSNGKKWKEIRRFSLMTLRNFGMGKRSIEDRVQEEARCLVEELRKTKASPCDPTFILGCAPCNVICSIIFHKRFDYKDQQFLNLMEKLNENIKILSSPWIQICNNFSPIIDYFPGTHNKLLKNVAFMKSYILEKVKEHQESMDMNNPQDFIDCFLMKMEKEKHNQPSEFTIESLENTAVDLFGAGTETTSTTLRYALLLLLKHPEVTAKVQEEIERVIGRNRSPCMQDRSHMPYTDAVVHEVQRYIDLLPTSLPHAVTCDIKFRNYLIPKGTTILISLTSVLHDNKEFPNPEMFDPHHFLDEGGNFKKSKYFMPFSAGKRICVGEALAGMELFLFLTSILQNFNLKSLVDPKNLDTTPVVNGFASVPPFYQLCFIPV", "test": "Inhibition of CYP2C9 (unknown origin)", "assay_type": "ADME"}, "Cynomolgus monkey [18]": {"system": "Cynomolgus monkey", "test": "Ratio of Cmax to Cmin in cynomolgus monkey at 1 mg/kg, po", "assay_type": "ADME, organism-based, Macaca fascicularis", "conditions": "in vivo"}, "Cytochrome P450 2C19": {"target": "Cytochrome P450 2C19 (Homo sapiens, UniProt P33261)", "sequence (P33261 whole entry)": "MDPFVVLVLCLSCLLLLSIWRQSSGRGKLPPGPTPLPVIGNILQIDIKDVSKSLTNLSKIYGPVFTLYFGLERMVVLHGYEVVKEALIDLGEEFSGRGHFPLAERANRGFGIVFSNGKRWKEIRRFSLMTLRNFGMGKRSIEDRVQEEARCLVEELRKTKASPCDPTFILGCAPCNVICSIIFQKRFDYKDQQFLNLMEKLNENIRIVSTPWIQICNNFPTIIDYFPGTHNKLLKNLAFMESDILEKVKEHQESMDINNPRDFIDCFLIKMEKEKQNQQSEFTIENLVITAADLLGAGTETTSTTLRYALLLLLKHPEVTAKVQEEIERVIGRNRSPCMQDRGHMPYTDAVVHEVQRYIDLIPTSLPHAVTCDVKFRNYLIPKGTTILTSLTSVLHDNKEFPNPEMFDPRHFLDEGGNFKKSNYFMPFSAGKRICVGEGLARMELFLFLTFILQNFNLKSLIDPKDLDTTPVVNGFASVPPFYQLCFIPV", "test": "Inhibition of CYP2C19 (unknown origin)", "assay_type": "ADME"}}, "note": "pEC50, pIC50: −log10 of the molar value."}
{"smiles": "O=C(O)C1CN(Cc2ccc(-c3noc(-c4onc(-c5ccccn5)c4C(F)(F)F)n3)cc2)C1", "values": [{"measurement": "CL", "setting": "Rattus norvegicus [1]", "result": 1.4, "unit": "%"}, {"measurement": "bioavailability", "setting": "[2]", "result": 100, "unit": "%"}, {"measurement": "fraction unbound", "setting": "[3]", "result": 0.006}, {"measurement": "clearance", "setting": "[4]", "result": 0.3, "unit": "mL/min/kg"}, {"measurement": "inhibition in vivo at 1 mg/kg", "setting": "Rattus norvegicus [5]", "result": 85, "unit": "%"}, {"measurement": "Activity", "setting": "Salmonella typhimurium", "result": "Non-toxic"}, {"measurement": "Ratio", "setting": "Canis familiaris", "result": 7.4}, {"measurement": "fraction unbound", "setting": "[6]", "result": 0.005}, {"measurement": "fraction unbound", "setting": "[7]", "result": 0.024}, {"measurement": "inhibition in vivo at 0.3 mg/kg", "setting": "Rattus norvegicus [8]", "result": 50, "unit": "%"}, {"measurement": "pIC50", "setting": "Cytochrome P450 3A4", "result": "< 4.40"}, {"measurement": "CL", "setting": "Mus musculus", "result": "< 1", "unit": "%"}, {"measurement": "pIC50", "setting": "Cytochrome P450 1A2", "result": "< 4.40"}, {"measurement": "Stability", "setting": "Liver microsome", "result": 88, "unit": "%"}, {"measurement": "half-life", "setting": "[9]", "result": 1.1, "unit": "h"}, {"measurement": "pEC50", "setting": "[10]", "result": 5.54}, {"measurement": "Vd", "setting": "[11]", "result": 0.7, "unit": "L/kg"}, {"measurement": "inhibition at 10 µM", "setting": "hERG (KCNH2)", "result": 13, "unit": "%"}, {"measurement": "inhibition in vivo at 1 mg/kg", "setting": "Rattus norvegicus [12]", "result": 80, "unit": "%"}, {"measurement": "inhibition", "setting": "Homo sapiens", "result": 12, "unit": "%"}, {"measurement": "Vd", "setting": "[13]", "result": 0.4, "unit": "L/kg"}, {"measurement": "concentration at 24 h", "setting": "[14]", "result": 54, "unit": "nM"}, {"measurement": "Ratio", "setting": "Rattus norvegicus [15]", "result": 26}, {"measurement": "clearance", "setting": "[16]", "result": 2.6, "unit": "mL/min/kg"}, {"measurement": "CL", "setting": "Cynomolgus monkey [17]", "result": 32, "unit": "%"}, {"measurement": "pIC50", "setting": "Cytochrome P450 2C9", "result": "< 4.40"}, {"measurement": "Ratio", "setting": "Cynomolgus monkey [18]", "result": "> 400"}, {"measurement": "pIC50", "setting": "Cytochrome P450 2C19", "result": "< 4.40"}]}
